Reference: ChEMBL document CHEMBL5385966, “Synthesis and biological evaluation of new naphthalimide-thiourea derivatives as potent antimicrobial agents active against multidrug-resistant Staphylococcus aureus and Mycobacterium tuberculosis” (RSC Med Chem, 2024)
Values after ≈ are worked out from the molar mass of the structure shown. Active and inactive are the calls of the source. The rule behind the calls is not given here.

What was measured:
Acinetobacter baumannii = test: Antibacterial activity against Acinetobacter baumannii BAA 1605 assessed as bacterial growth inhibition incubated for 16 to 18 hrs by CLSI based antibiotic susceptibility testing method; assay type: functional, organism-based; conditions: time 16-18 hrs
In short: (§1)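 Broth microdilution in cation-adjusted Mueller-Hinton broth. Compounds were tested at […], with levofloxacin as reference and medium-only controls. Plates were incubated at 37 °C for 16-18 h. MIC was the lowest concentration with no visible growth; three independent determinations, each in duplicate.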

Staphylococcus aureus [1] = test: Antibacterial activity against methicillin/ceftriaxone/meropenem-resistant Staphylococcus aureus NRS10191 clinical isolate assessed as bacterial growth inhibition incubated for 16 to 18 hrs by CLSI based antibiotic susceptibility testing method; assay type: functional; conditions: time 16-18 hrs; in short: as §1
Staphylococcus aureus [2] = test: Antibacterial activity against methicillin/ceftriaxone/meropenem/vancomycin/teicoplanin-resistant Staphylococcus aureus VRS12 clinical isolate assessed as bacterial growth inhibition incubated for 16 to 18 hrs by CLSI based antibiotic susceptibility testing method; assay type: functional; conditions: time 16-18 hrs; in short: as §1
[3] = test system: Mycobacteroides abscessus; test: Antimycobacterial activity against Mycobacterium abscessus ATCC 19977 assessed as bacterial growth inhibition incubated for 72 hrs by resazurin dye based broth microdilution method; assay type: functional, organism-based
In short: (§2)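 Broth microdilution in Middlebrook 7H9 with 10% ADC-Tween-80 (0.2% glycerol, 0.05% Tween-80), inoculum ~10⁶ cfu/mL. Compounds came from 10 mg/mL DMSO stocks and were tested as two-fold serial dilutions at 37 °C, 7 days for M. tuberculosis H37Rv and 72 h for NTM. Growth was read visually with PrestoBlue resazurin dye; MIC was the lowest concentration preventing growth. Triplicate determinations, each in duplicate.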

Staphylococcus aureus [4] = test: Antibacterial activity against methicillin/ceftriaxone/meropenem-resistant Staphylococcus aureus NRS10198 clinical isolate assessed as bacterial growth inhibition incubated for 16 to 18 hrs by CLSI based antibiotic susceptibility testing method; assay type: functional; conditions: time 16-18 hrs; in short: as §1
Staphylococcus aureus [5] = test: Antibacterial activity against methicillin/ceftriaxone-resistant Staphylococcus aureus NRS10194 clinical isolate assessed as bacterial growth inhibition incubated for 16 to 18 hrs by CLSI based antibiotic susceptibility testing method; assay type: functional; conditions: time 16-18 hrs; in short: as §1
Escherichia coli = test: Antibacterial activity against Escherichia coli ATCC 25922 assessed as bacterial growth inhibition incubated for 16 to 18 hrs by CLSI based antibiotic susceptibility testing method; assay type: functional, organism-based; conditions: time 16-18 hrs; in short: as §1
[6] = Cytotoxicity against African green monkey Vero cells by MTT assay; assay type: toxicity, cell-based; conditions: chlorocebus sabaeus
In short: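 Vero cells were seeded at ~10³ per well at 37 °C, 5% CO2. After 24 h, compounds were added at 5-100 mg/L for 72 h. […] was added for 4 h, formazan was dissolved in DMSO and read at 540 nm. CC50 was taken as the lowest concentration reducing viability by 50%; doxorubicin was the positive control; triplicate.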

Staphylococcus aureus [7] = test: Antibacterial activity against methicillin/ceftriaxone/meropenem/gentamycin/linezolid-resistant Staphylococcus aureus NRS10119 clinical isolate assessed as bacterial growth inhibition incubated for 16 to 18 hrs by CLSI based antibiotic susceptibility testing method; assay type: functional; conditions: time 16-18 hrs; in short: as §1
[8] = Selectivity index, ratio of CC50 for African green monkey Vero cells to MIC for Staphylococcus aureus ATCC 29213; assay type: toxicity, cell-based; conditions: read-out: Selectivity Index
Staphylococcus aureus [9] = test: Antibacterial activity against methicillin/ceftriaxone/meropenem-resistant Staphylococcus aureus NRS10193 clinical isolate assessed as bacterial growth inhibition incubated for 16 to 18 hrs by CLSI based antibiotic susceptibility testing method; assay type: functional; conditions: time 16-18 hrs; in short: as §1
[10] = test system: Mycobacterium tuberculosis; test: Antimycobacterial activity against Mycobacterium tuberculosis H37Rv ATCC 27294 assessed as bacterial growth inhibition incubated for 7 days by resazurin dye based broth microdilution method; assay type: functional; conditions: H37Rv ATCC 27294, 168 h, time 7 day; in short: as §2
Staphylococcus aureus [11] = test: Antibacterial activity against methicillin/ceftriaxone/meropenem-resistant Staphylococcus aureus NRS10129 clinical isolate assessed as bacterial growth inhibition incubated for 16 to 18 hrs by CLSI based antibiotic susceptibility testing method; assay type: functional; conditions: time 16-18 hrs; in short: as §1
Mycobacteroides chelonae = test: Antimycobacterial activity against Mycobacteroides chelonae ATCC 35752 assessed as bacterial growth inhibition incubated for 72 hrs by resazurin dye based broth microdilution method; assay type: functional, organism-based; in short: as §2
Staphylococcus aureus [12] = test: Antibacterial activity against methicillin-sensitive Staphylococcus aureus ATCC 29213 clinical isolate assessed as bacterial growth inhibition incubated for 16 to 18 hrs by CLSI based antibiotic susceptibility testing method; assay type: functional; conditions: time 16-18 hrs; in short: as §1
Staphylococcus aureus [13] = test: Antibacterial activity against methicillin/ceftriaxone/meropenem-resistant Staphylococcus aureus NRS10186 clinical isolate assessed as bacterial growth inhibition incubated for 16 to 18 hrs by CLSI based antibiotic susceptibility testing method; assay type: functional; conditions: time 16-18 hrs; in short: as §1
[14] = test system: Mycolicibacterium fortuitum; test: Antimycobacterial activity against Mycobacterium fortuitum ATCC 6841 assessed as bacterial growth inhibition incubated for 72 hrs by resazurin dye based broth microdilution method; assay type: functional, organism-based; in short: as §2
Staphylococcus aureus [15] = test: Antibacterial activity against methicillin/ceftriaxone/meropenem/gentamycin/vancomycin/teicoplanin-resistant Staphylococcus aureus VRS1 clinical isolate assessed as bacterial growth inhibition incubated for 16 to 18 hrs by CLSI based antibiotic susceptibility testing method; assay type: functional; conditions: time 16-18 hrs; in short: as §1
Staphylococcus aureus [16] = test: Antibacterial activity against methicillin/ceftriaxone/meropenem-resistant Staphylococcus aureus NRS10192 clinical isolate assessed as bacterial growth inhibition incubated for 16 to 18 hrs by CLSI based antibiotic susceptibility testing method; assay type: functional; conditions: time 16-18 hrs; in short: as §1
Staphylococcus aureus [17] = test: Antibacterial activity against methicillin/ceftriaxone/meropenem/gentamycin/linezolid-resistant Staphylococcus aureus NRS10100 clinical isolate assessed as bacterial growth inhibition incubated for 16 to 18 hrs by CLSI based antibiotic susceptibility testing method; assay type: functional; conditions: time 16-18 hrs; in short: as §1
Staphylococcus aureus [18] = test: Antibacterial activity against Staphylococcus aureus ATCC 29213 assessed as bacterial growth inhibition incubated for 16 to 18 hrs by CLSI based antibiotic susceptibility testing method; assay type: functional; conditions: time 16-18 hrs; in short: as §1
Pseudomonas aeruginosa = test: Antibacterial activity against Pseudomonas aeruginosa ATCC 27853 assessed as bacterial growth inhibition incubated for 16 to 18 hrs by CLSI based antibiotic susceptibility testing method; assay type: functional, organism-based; conditions: time 16-18 hrs; in short: as §1
Klebsiella pneumoniae = test: Antibacterial activity against Klebsiella pneumoniae BAA 1705 assessed as bacterial growth inhibition incubated for 16 to 18 hrs by CLSI based antibiotic susceptibility testing method; assay type: functional, organism-based; conditions: time 16-18 hrs; in short: as §1
Staphylococcus aureus [19] = test: Antibacterial activity against methicillin/ceftriaxone/meropenem/vancomycin/teicoplanin-resistant Staphylococcus aureus VRS4 clinical isolate assessed as bacterial growth inhibition incubated for 16 to 18 hrs by CLSI based antibiotic susceptibility testing method; assay type: functional; conditions: time 16-18 hrs; in short: as §1

SMILES	growth inhibition (GI) (Acinetobacter baumannii)	MIC (Staphylococcus aureus [1]) [µg/mL]	MIC (Staphylococcus aureus [2]) [µg/mL]	growth inhibition (GI) [3]	MIC (Staphylococcus aureus [4]) [µg/mL]	MIC (Staphylococcus aureus [5]) [µg/mL]	growth inhibition (GI) (Escherichia coli)	CC50 [6] [µg/mL]	MIC (Staphylococcus aureus [7]) [µg/mL]	selectivity ratio [8]	MIC (Staphylococcus aureus [9]) [µg/mL]	MIC [10] [µg/mL]	MIC (Staphylococcus aureus [11]) [µg/mL]	growth inhibition (GI) (Mycobacteroides chelonae)	MIC (Staphylococcus aureus [12]) [µg/mL]	MIC (Staphylococcus aureus [13]) [µg/mL]	growth inhibition (GI) [14]	MIC (Staphylococcus aureus [15]) [µg/mL]	MIC (Staphylococcus aureus [16]) [µg/mL]	MIC (Staphylococcus aureus [17]) [µg/mL]	also measured
O=C(CN1C(=O)c2cccc3cccc(c23)C1=O)N1CCN(C(=S)NC2CCCCC2)CC1	inactive	0.25 (≈ 0.538 µM)	0.25 (≈ 0.538 µM)	inactive	0.25 (≈ 0.538 µM)	0.125 (≈ 0.269 µM)	inactive	> 100	0.25 (≈ 0.538 µM)	> 400	0.25 (≈ 0.538 µM)	> 64	0.25 (≈ 0.538 µM)	inactive	0.125 (≈ 0.269 µM)	0.125 (≈ 0.269 µM)	inactive	0.25 (≈ 0.538 µM)	0.125 (≈ 0.269 µM)	0.5 (≈ 1.08 µM)	MIC (Staphylococcus aureus [18]): 0.25 µg/mL (≈ 0.538 µM); growth inhibition (GI) (Pseudomonas aeruginosa): inactive; growth inhibition (GI) (Klebsiella pneumoniae): inactive; MIC (Staphylococcus aureus [19]): 0.25 µg/mL (≈ 0.538 µM)
O=C(CN1C(=O)c2cccc3cccc(c23)C1=O)N1CCC(NC(=S)NC2CCCCCC2)CC1	inactive	0.25 (≈ 0.507 µM)	0.25 (≈ 0.507 µM)	inactive	0.25 (≈ 0.507 µM)	0.25 (≈ 0.507 µM)	inactive	> 100	0.25 (≈ 0.507 µM)	> 400	0.25 (≈ 0.507 µM)	> 64	0.25 (≈ 0.507 µM)	inactive	0.25 (≈ 0.507 µM)	0.25 (≈ 0.507 µM)	inactive	0.25 (≈ 0.507 µM)	0.25 (≈ 0.507 µM)	0.25 (≈ 0.507 µM)	MIC (Staphylococcus aureus [18]): 0.25 µg/mL (≈ 0.507 µM); growth inhibition (GI) (Pseudomonas aeruginosa): inactive; growth inhibition (GI) (Klebsiella pneumoniae): inactive; MIC (Staphylococcus aureus [19]): 0.25 µg/mL (≈ 0.507 µM)
O=C(CN1C(=O)c2cccc3cccc(c23)C1=O)N1CCC(NC(=S)Nc2ccccc2)CC1	inactive	0.25 (≈ 0.529 µM)	0.5 (≈ 1.06 µM)	inactive	0.25 (≈ 0.529 µM)	1 (≈ 2.12 µM)	inactive	> 100	0.25 (≈ 0.529 µM)	> 200	0.25 (≈ 0.529 µM)	> 64	1 (≈ 2.12 µM)	inactive	1 (≈ 2.12 µM)	0.25 (≈ 0.529 µM)	inactive	0.5 (≈ 1.06 µM)	0.25 (≈ 0.529 µM)	1 (≈ 2.12 µM)	MIC (Staphylococcus aureus [18]): 0.5 µg/mL (≈ 1.06 µM); growth inhibition (GI) (Pseudomonas aeruginosa): inactive; growth inhibition (GI) (Klebsiella pneumoniae): inactive; MIC (Staphylococcus aureus [19]): 0.25 µg/mL (≈ 0.529 µM)
O=C(CN1C(=O)c2cccc3cccc(c23)C1=O)N1CCC(NC(=S)NC2CCCCC2)CC1	inactive	0.125 (≈ 0.261 µM)	0.125 (≈ 0.261 µM)	inactive	0.125 (≈ 0.261 µM)	0.125 (≈ 0.261 µM)	inactive	> 100	0.125 (≈ 0.261 µM)	> 800	0.125 (≈ 0.261 µM)	> 64	0.125 (≈ 0.261 µM)	inactive	0.125 (≈ 0.261 µM)	0.125 (≈ 0.261 µM)	inactive	0.125 (≈ 0.261 µM)	0.125 (≈ 0.261 µM)	0.125 (≈ 0.261 µM)	MIC (Staphylococcus aureus [18]): 0.125 µg/mL (≈ 0.261 µM); growth inhibition (GI) (Pseudomonas aeruginosa): inactive; growth inhibition (GI) (Klebsiella pneumoniae): inactive; MIC (Staphylococcus aureus [19]): 0.125 µg/mL (≈ 0.261 µM)
